From ChEMBL document CHEMBL4680172, “Synthesis and biological evaluation of coumarin derivatives as α-glucosidase inhibitors” (Eur J Med Chem, 2020)
Activity calls are given as the source filed them. The calls are words filed in the database; no cut-off is given here.

What was measured:
[1] = Inhibition of Saccharomyces cerevisiae alpha-glucosidase using PNPG as substrate preincubated for 10 mins followed by substrate addition measured after 30 mins
Method in brief: (§1)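 Enzyme 0.1 U/mL final in 0.1 M potassium phosphate, pH 6.8, with compound added from DMSO; 10 min at 37 ℃, then PNPG at 1 mmol/L final, another 30 min at 37 ℃. Absorbance read at 405 nm against a no-compound control. Line 1 screened at a single 100 µM; IC50 from the %inhibition–concentration plot. Duplicates, means taken.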

Saccharomyces cerevisiae [2] = assay: Inhibition of Saccharomyces cerevisiae alpha-glucosidase at 100 uM using PNPG as substrate preincubated for 10 mins followed by substrate addition measured after 30 mins relative to control; settings: time 40.0 min; method in brief: as §1
Saccharomyces cerevisiae [3] = assay: Reversible inhibition of Saccharomyces cerevisiae alpha-glucosidase
Method in brief: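 Rate (ΔOD/min) was plotted against α-glucosidase concentration at several fixed inhibitor levels, 0–35 µM. Conditions otherwise as in the PNPG 405 nm assay at pH 6.8 and 37 ℃.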

Saccharomyces cerevisiae [4] = assay: Mixed type inhibition of Saccharomyces cerevisiae alpha-glucosidase assessed as equilibrium constant for free enzyme using varying level of PNPG as substrate by Lineweaver-Burk double reciprocal plot analysis
Method in brief: (§2)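 Run as the PNPG/phosphate pH 6.8, 37 ℃, 405 nm assay, but with compound concentration varied together with either PNPG or enzyme level. Lineweaver-Burk plots were made. KI (free enzyme) and KIS (enzyme–substrate complex) were taken from apparent Km/Vmax and 1/Vmax plotted against inhibitor concentration.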

Saccharomyces cerevisiae [5] = assay: Mixed type inhibition of Saccharomyces cerevisiae alpha-glucosidase assessed as equilibrium constant for enzyme substrate complex using varying level of PNPG as substrate by Lineweaver-Burk double reciprocal plot analysis; method in brief: as §2

Compound | IC50 [1] | inhibition (Saccharomyces cerevisiae [2]) | inhibition (Saccharomyces cerevisiae [3]) | Ke (Saccharomyces cerevisiae [4]) | Ke (Saccharomyces cerevisiae [5])
O=C(/C=C/c1ccc(C(F)(F)F)cc1)Oc1ccc2ccc(=O)oc2c1 | > 100 µM | 38.2% | – | – | –
O=C(/C=C/c1ccc(F)cc1)Oc1ccc2ccc(=O)oc2c1 | > 100 µM | 26.2% | – | – | –
O=C(/C=C/c1ccc(Br)cc1)Oc1ccc2ccc(=O)oc2c1 | > 100 µM | 30.1% | – | – | –
O=C(/C=C/c1ccccc1)Oc1ccc2ccc(=O)oc2c1 [7-CINNAMOYLOXYCOUMARIN] | > 100 µM | 45.6% | – | – | –
O=C(O)/C=C/c1ccccc1 [CINNAMIC ACID] | 15000 µM | – | – | – | –
COc1cc(/C=C/C(=O)Oc2ccc3ccc(=O)oc3c2)ccc1O | > 100 µM | 20.3% | – | – | –
O=C(/C=C/c1ccccc1)Oc1cc(=O)oc2ccccc12 | 19.6 µM | 83.5% | Active | 27.4 µM | 13 µM
O=C(/C=C/c1ccc(O)cc1)Oc1ccc2ccc(=O)oc2c1 | > 100 µM | 13.1% | – | – | –
COc1cc(/C=C/C(=O)Oc2cc(=O)oc3ccccc23)ccc1O | > 100 µM | 19.5% | – | – | –
O=C(/C=C/c1ccc(C(F)(F)F)cc1)Oc1cc(=O)oc2ccccc12 | > 100 µM | 41.9% | – | – | –
Cc1ccc(/C=C/C(=O)Oc2cc(=O)oc3ccccc23)cc1 | 13 µM | 89.9% | Active | 27 µM | 13.7 µM
O=C(/C=C/c1ccc(Cl)cc1)Oc1cc(=O)oc2ccccc12 | > 100 µM | 33.1% | – | – | –
Cc1ccc(/C=C/C(=O)Oc2ccc3ccc(=O)oc3c2)cc1 | 94.5 µM | 54.7% | – | – | –
O=C(/C=C/c1ccc(F)cc1)Oc1cc(=O)oc2ccccc12 | 41.7 µM | 68.5% | – | – | –

Now from value to molecule:

IC50 [1] | inhibition (Saccharomyces cerevisiae [2]) | inhibition (Saccharomyces cerevisiae [3]) | Ke (Saccharomyces cerevisiae [4]) | Ke (Saccharomyces cerevisiae [5]) | Compound
11.4 µM | – | – | – | – | C[C@H]1[C@H](C)CC[C@]2(C(=O)O)CC[C@]3(C)C(=CC[C@@H]4[C@@]5(C)CC[C@H](O)C(C)(C)[C@@H]5CC[C@]43C)[C@H]12 [URSOLIC ACID]
9000 µM | – | – | – | – | O=c1ccc2ccc(O)cc2o1 [UMBELLIFERONE]
69.3 µM | 61% | – | – | – | O=C(/C=C/c1ccc(Br)cc1)Oc1cc(=O)oc2ccccc12
> 100 µM | 29.9% | – | – | – | O=C(/C=C/c1ccc(Cl)cc1)Oc1ccc2ccc(=O)oc2c1
36.9 µM | 73.2% | – | – | – | COc1ccc(/C=C/C(=O)Oc2cc(=O)oc3ccccc23)cc1
> 100 µM | 33.2% | – | – | – | O=C(/C=C/c1ccc(O)cc1)Oc1cc(=O)oc2ccccc12
> 100 µM | 20.2% | – | – | – | COc1ccc(/C=C/C(=O)Oc2ccc3ccc(=O)oc3c2)cc1
